Test results reported in ChEMBL document CHEMBL4354828, “Discovery of Taniborbactam (VNRX-5133): A Broad-Spectrum Serine- and Metallo-β-lactamase Inhibitor for Carbapenem-Resistant Bacterial Infections” (J Med Chem, 2020).
Converted amounts (≈) assume the structure as drawn.

Legend:
[1] = system: Pseudomonas aeruginosa; test: Inhibition of KPC-2/PDC-42 in Pseudomonas aeruginosa CDC-0356 assessed as meropenem antibacterial activity at 4 ug/ml after 16 to 20 hrs by CLSI-based microbroth dilution method (reference value: […] ug/ml)
[2] = system: Klebsiella pneumoniae; test: Inhibition of KPC-2/SHV12/TEM-1 in Klebsiella pneumoniae CDC-0361 assessed as meropenem antibacterial activity at 4 ug/ml after 16 to 20 hrs by CLSI-based microbroth dilution method (reference value: […] ug/ml)
[3] = Half life in mouse at 10 mg/kg, iv after 1 to 6 hrs by LC-MS/MS analysis; format: ADME, organism-based; conditions: in vivo
[4] = Inhibition of bacterial CMY-2 using nitrocefin as substrate preincubated for 15 mins followed by susbtrate addition and measured after 10 mins by spectrophotometric method; set-up: species or system Bacteria
[5] = system: Escherichia coli; test: Inhibition of NDM in Escherichia coli CDC-0452 assessed as piperacillin antibacterial activity at 16 ug/ml after 16 to 20 hrs by CLSI-based microbroth dilution method (Rvb > […] ug/ml)
[6] = system: Klebsiella pneumoniae; test: Inhibition of VIM-27/CTX-M-15/SHV-11/OXA-1 in Klebsiella pneumoniae CDC-0040 assessed as meropenem antibacterial activity at 4 ug/ml after 16 to 20 hrs by CLSI-based microbroth dilution method
[7] = system: Klebsiella pneumoniae; test: Inhibition of OXA-232/OXA-9/TEM-1A/CTX-M-15/OXA-1 in Klebsiella pneumoniae CDC-0066 assessed as cefepime antibacterial activity at 8 ug/ml after 16 to 20 hrs by CLSI-based microbroth dilution method (Rvb > […] ug/ml)
[8] = Inhibition of bacterial IMP-1 using nitrocefin as substrate preincubated for 15 mins followed by susbtrate addition and measured after 10 mins by spectrophotometric method; set-up: species or system Bacteria
[9] = system: Escherichia coli; test: Inhibition of NDM in Escherichia coli CDC-0452 assessed as cefepime antibacterial activity after 16 to 20 hrs by CLSI-based microbroth dilution method (reference value: […] ug/ml)
[10] = system: Escherichia coli; test: Inhibition of NDM in Escherichia coli CDC-0452 assessed as meropenem antibacterial activity at 4 ug/ml after 16 to 20 hrs by CLSI-based microbroth dilution method (reference value: […] ug/ml)
[11] = system: Klebsiella pneumoniae ATCC BAA-1705; test: Inhibition of KPC-2 in Klebsiella pneumoniae ATCC BAA 1705 assessed as cefepime antibacterial activity at 8 ug/ml after 16 to 20 hrs by CLSI-based microbroth dilution method
Procedure, shortened: (§1)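 MDR β-lactamase-producing Gram-negative clinical isolates. […] MIC was reported as the inhibitor concentration that restores the partner's antibacterial activity.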

[12] = system: Escherichia coli; test: Inhibition of NDM-1/CMY-6/OXA-1 in Escherichia coli CDC-0055 assessed as cefepime antibacterial activity at 8 ug/ml after 16 to 20 hrs by CLSI-based microbroth dilution method; procedure, shortened: as §1
[13] = system: Enterobacter cloacae; test: Effect on growth of Enterobacter cloacae 144200 expressing p99 AmpC after 16 to 20 hrs by CLSI-based microbroth dilution method; format: organism-based; conditions: in vivo
[14] = Cytotoxicity against human Proximal tubule epithelial cells up to 1000 ug/ml relative to control; format: cell-based
[15] = target: Cytochrome P450 2C19 (Homo sapiens, UniProt P33261); test: Inhibition of human CYP2C19 at 100 uM; format: ADME
Sequence of Cytochrome P450 2C19 (P33261 whole entry): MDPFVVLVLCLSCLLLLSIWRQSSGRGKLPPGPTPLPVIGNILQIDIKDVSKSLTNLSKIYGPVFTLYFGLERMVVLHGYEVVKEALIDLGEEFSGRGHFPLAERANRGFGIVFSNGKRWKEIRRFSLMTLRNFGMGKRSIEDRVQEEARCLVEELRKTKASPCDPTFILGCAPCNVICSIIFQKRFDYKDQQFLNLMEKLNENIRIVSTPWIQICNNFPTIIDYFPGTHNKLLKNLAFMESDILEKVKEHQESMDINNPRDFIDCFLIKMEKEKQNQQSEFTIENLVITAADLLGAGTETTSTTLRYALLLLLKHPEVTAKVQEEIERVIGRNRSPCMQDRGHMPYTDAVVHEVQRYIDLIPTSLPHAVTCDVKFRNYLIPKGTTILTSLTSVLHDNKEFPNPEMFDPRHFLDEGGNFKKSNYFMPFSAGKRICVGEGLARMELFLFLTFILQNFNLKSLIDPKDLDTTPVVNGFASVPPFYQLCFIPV

[16] = system: Escherichia coli; test: Antibacterial activity against Escherichia coli UNT057-1 expressing CTX-M-15 infected in C3H/Hej mouse assessed as log reduction in viable bacterial counts in kidney at 8 mg/kg, sc bid co-treated with 16 mg/kg of cefepime and measured after 7 days (reference value: 7.25 +/- 0.16); format: functional
[17] = system: Klebsiella pneumoniae; test: Inhibition of KPC/Cephalosporinase in Klebsiella pneumoniae 664-1 assessed as cefepime antibacterial activity at 4 ug/ml after 16 to 20 hrs by CLSI-based microbroth dilution method (Rvb > […] ug/ml)
[18] = Inhibition of bacterial OXA-48 using nitrocefin as substrate preincubated for 15 mins followed by susbtrate addition and measured after 10 mins by spectrophotometric method; set-up: species or system Bacteria
[19] = Cytotoxicity against mouse 3T3 cells assessed as growth inhibition at 256 ug/ml relative to control; format: cell-based; conditions: NIH3T3 cells, read-out: Activity
[20] = Cytotoxicity against human HeLa cells assessed as growth inhibition at 256 ug/ml relative to control; format: cell-based; conditions: read-out: Activity
[21] = target: Stromelysin-1 (Homo sapiens, UniProt P08254); test: Inhibition of human MMP3 at 100 uM
Sequence of Stromelysin-1 (P08254 whole entry): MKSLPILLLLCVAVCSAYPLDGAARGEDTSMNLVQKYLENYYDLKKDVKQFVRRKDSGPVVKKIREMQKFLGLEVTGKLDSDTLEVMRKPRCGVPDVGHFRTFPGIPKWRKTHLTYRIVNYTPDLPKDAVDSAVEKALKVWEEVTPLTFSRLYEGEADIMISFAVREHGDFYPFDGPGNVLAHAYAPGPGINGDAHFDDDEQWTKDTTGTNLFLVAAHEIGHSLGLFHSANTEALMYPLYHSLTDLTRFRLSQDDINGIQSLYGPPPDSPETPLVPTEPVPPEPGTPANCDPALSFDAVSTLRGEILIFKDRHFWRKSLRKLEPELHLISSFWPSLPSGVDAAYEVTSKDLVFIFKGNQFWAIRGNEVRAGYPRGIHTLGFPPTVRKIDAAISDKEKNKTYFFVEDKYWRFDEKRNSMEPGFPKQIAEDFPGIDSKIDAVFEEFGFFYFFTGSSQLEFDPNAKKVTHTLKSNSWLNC

[22] = system: Klebsiella aerogenes; test: Effect on growth of Enterobacter aerogenes 188548 expressing AmpC after 16 to 20 hrs by CLSI-based microbroth dilution method; format: organism-based; conditions: in vivo
[23] = system: Klebsiella pneumoniae; test: Inhibition of TEM/CTX-M/SHV/KPC in Klebsiella pneumoniae 964-2 assessed as cefepime antibacterial activity at 4 ug/ml after 16 to 20 hrs by CLSI-based microbroth dilution method (Rvb > […] ug/ml)
[24] = system: Escherichia coli; test: Effect on growth of Escherichia coli J53 expressing SHV5/ AmpC/TEM-1 after 16 to 20 hrs by CLSI-based microbroth dilution method; format: organism-based; conditions: in vivo
[25] = Cytotoxicity against human MRC5 cells assessed as growth inhibition at 256 ug/ml relative to control; format: cell-based; conditions: read-out: Activity
[26] = target: Voltage-gated inwardly rectifying potassium channel KCNH2 (Homo sapiens, UniProt Q12809); test: Inhibition of human ERG at 100 uM
Sequence of Voltage-gated inwardly rectifying potassium channel KCNH2 (Q12809 whole entry): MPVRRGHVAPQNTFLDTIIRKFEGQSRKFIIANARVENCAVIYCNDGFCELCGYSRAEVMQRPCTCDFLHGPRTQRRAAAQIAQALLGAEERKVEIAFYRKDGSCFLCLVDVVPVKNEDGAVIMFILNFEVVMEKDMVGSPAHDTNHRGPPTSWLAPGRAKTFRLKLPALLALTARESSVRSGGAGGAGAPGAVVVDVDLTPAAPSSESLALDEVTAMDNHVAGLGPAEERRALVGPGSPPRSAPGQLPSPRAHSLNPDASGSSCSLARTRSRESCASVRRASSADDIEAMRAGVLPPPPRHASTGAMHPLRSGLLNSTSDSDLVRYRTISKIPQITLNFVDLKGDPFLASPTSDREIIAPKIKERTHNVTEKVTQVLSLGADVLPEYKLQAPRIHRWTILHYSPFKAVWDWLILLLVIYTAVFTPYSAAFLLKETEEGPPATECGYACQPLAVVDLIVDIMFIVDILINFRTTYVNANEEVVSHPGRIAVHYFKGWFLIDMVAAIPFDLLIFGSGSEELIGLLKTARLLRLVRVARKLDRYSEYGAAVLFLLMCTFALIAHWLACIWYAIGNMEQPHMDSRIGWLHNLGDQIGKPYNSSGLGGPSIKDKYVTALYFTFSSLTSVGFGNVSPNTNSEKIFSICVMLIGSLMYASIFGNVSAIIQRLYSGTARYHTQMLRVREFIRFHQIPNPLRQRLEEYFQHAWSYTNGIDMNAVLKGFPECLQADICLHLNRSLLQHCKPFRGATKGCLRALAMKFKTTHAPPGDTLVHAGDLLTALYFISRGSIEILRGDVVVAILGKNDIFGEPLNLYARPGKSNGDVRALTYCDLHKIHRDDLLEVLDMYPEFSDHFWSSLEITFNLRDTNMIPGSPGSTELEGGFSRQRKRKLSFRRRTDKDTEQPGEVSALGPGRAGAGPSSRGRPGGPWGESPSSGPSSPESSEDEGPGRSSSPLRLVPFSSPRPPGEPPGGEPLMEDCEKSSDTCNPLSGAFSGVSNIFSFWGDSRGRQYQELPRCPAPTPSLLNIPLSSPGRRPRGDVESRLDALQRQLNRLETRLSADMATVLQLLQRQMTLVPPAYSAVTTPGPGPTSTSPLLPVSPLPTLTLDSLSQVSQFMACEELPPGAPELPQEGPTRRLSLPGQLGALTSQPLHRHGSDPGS

[27] = target: Neutrophil elastase (Homo sapiens, UniProt P08246); test: Inhibition of human neutrophil elastase 2 at 100 uM
Sequence of Neutrophil elastase (P08246 whole entry): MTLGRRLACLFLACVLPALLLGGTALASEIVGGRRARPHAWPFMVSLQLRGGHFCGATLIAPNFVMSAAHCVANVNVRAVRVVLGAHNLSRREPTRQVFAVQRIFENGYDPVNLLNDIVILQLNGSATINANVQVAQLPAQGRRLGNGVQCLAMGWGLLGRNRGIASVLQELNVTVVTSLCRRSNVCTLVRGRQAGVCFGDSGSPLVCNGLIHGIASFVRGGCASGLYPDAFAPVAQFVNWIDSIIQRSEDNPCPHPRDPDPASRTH

[28] = system: Escherichia coli; test: Inhibition of TEM/CTX-M/SHV/Cephalosporinase in Escherichia coli EC1552 assessed as cefepime antibacterial activity at 4 ug/ml after 16 to 20 hrs by CLSI-based microbroth dilution method (reference value: […] ug/ml)
[29] = Inhibition of bacterial SHV-5 using cefotaxime as substrate preincubated for 15 mins followed by susbtrate addition and measured after 10 mins by spectrophotometric method; set-up: species or system Bacteria
[30] = system: Escherichia coli; test: Effect on growth of wild type Escherichia coli ATCC 25922 after 16 to 20 hrs by CLSI-based microbroth dilution method; format: organism-based; conditions: in vitro
[31] = target: Cytochrome P450 2D6 (Homo sapiens, UniProt P10635); test: Inhibition of human CYP2D6 at 100 uM; format: ADME
Sequence of Cytochrome P450 2D6 (P10635 whole entry): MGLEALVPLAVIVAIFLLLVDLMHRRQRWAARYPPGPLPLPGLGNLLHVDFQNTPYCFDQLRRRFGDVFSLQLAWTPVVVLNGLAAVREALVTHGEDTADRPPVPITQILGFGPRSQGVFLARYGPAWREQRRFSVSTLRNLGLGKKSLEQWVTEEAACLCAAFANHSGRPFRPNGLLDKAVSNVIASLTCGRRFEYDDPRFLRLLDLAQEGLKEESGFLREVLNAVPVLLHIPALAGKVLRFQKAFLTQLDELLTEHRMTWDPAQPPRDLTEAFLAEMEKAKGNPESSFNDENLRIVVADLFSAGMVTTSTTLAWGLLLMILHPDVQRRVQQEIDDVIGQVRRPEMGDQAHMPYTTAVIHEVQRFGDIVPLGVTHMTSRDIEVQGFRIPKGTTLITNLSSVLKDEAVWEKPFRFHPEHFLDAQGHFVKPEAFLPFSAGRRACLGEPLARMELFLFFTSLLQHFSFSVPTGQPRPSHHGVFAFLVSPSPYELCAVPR

[32] = system: Klebsiella pneumoniae; test: Effect on growth of Klebsiella pneumoniae A-1797 expressing KPC-2/VIM-4/CMY-4 after 16 to 20 hrs by CLSI-based microbroth dilution method; format: organism-based; conditions: in vivo
[33] = target: 72 kDa type IV collagenase (Homo sapiens, UniProt P08253); test: Inhibition of human MMP2 at 100 uM
Sequence of 72 kDa type IV collagenase (P08253 whole entry): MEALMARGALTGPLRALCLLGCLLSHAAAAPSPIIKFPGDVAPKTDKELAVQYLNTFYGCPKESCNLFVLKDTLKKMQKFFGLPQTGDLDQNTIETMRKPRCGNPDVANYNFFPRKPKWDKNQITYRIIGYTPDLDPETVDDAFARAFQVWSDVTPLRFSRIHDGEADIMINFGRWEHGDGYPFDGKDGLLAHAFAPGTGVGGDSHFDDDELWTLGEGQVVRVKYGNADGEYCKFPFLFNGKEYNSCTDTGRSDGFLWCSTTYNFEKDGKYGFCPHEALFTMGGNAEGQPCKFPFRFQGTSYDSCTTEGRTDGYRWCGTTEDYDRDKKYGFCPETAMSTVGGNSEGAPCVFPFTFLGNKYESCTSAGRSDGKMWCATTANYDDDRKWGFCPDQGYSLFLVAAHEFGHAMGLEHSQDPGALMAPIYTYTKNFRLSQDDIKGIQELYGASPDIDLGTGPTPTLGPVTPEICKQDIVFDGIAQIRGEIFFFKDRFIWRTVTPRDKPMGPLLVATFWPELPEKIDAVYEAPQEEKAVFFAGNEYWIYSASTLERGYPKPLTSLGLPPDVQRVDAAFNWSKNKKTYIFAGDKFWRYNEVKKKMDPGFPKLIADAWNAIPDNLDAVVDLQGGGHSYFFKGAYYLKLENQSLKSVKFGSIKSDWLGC

[34] = target: Beta-lactamase VIM-2 (Pseudomonas aeruginosa) (UniProt Q9K2N0); test: Inhibition of VIM-2 in Pseudomonas aeruginosa assessed as meropenem antibacterial activity at 4 ug/ml after 16 to 20 hrs by CLSI-based microbroth dilution method (Rvb >= […] ug/ml)
[35] = system: Klebsiella pneumoniae; test: Effect on growth of Klebsiella pneumoniae UMM expressing SHV5/KPC-2/TEM-1 after 16 to 20 hrs by CLSI-based microbroth dilution method; format: organism-based; conditions: in vivo

NC(=O)[C@@H]1CC[C@@H]2CN1C(=O)N2OS(=O)(=O)O [AVIBACTAM]
MIC [1]: 0.5 µg/mL (≈ 1.89 µM) | MIC [2]: 0.015 µg/mL (≈ 0.0566 µM) | half-life [3]: 6 min | IC50 [4]: 7 nM | MIC [5]: 8 µg/mL (≈ 30.2 µM) | MIC [6]: > 16 µg/mL | MIC [7]: 1 µg/mL (≈ 3.77 µM) | IC50 [8]: > 100000 nM | MIC [9]: 8 µg/mL (≈ 30.2 µM) | MIC [10]: 8 µg/mL (≈ 30.2 µM) | MIC [11]: 0.06 µg/mL (≈ 0.226 µM) | MIC [12]: 16 µg/mL (≈ 60.3 µM)

NCCN[C@H]1CC[C@H](CC(=O)N[C@H]2Cc3cccc(C(=O)O)c3OB2O)CC1
MIC [13]: > 128 µg/mL | MIC [1]: 1 µg/mL (≈ 2.57 µM) | Activity [14]: Non-Toxic | MIC [2]: 0.015 µg/mL (≈ 0.0385 µM) | inhibition (INH) [15]: Not Active | Activity [16]: 4.87 log10CFU | half-life [3]: 9.6 min | IC50 [4]: 7 nM | MIC [17]: 0.25 µg/mL (≈ 0.642 µM) | MIC [5]: 2 µg/mL (≈ 5.14 µM) | IC50 [18]: 420 nM | MIC [6]: 8 µg/mL (≈ 20.6 µM) | inhibition at 256 ug/ml [19]: < 20% | MIC [7]: 2 µg/mL (≈ 5.14 µM) | inhibition at 256 ug/ml [20]: < 20% | inhibition (INH) [21]: Not Active | MIC [22]: > 128 µg/mL | IC50 [8]: 39800 nM | MIC [9]: 0.125 µg/mL (≈ 0.321 µM) | MIC [23]: < 0.125 µg/mL | MIC [24]: > 128 µg/mL | inhibition at 256 ug/ml [25]: < 20% | MIC [10]: 0.25 µg/mL (≈ 0.642 µM) | inhibition (INH) [26]: Not Active | inhibition (INH) [27]: Not Active | MIC [28]: 0.5 µg/mL (≈ 1.28 µM) | IC50 [29]: 0.4 nM | MIC [30]: > 128 µg/mL | inhibition (INH) [31]: Not Active | MIC [32]: > 128 µg/mL | inhibition (INH) [33]: Not Active | MIC [11]: 0.06 µg/mL (≈ 0.154 µM) | MIC [12]: 2 µg/mL (≈ 5.14 µM) | MIC [34]: 0.06 µg/mL (≈ 0.154 µM) | MIC [35]: > 128 µg/mL
